Data from ChEMBL document CHEMBL5038575, “Novel Functionalized Cannabinoid Receptor Probes: Development of Exceptionally Potent Agonists” (J Med Chem, 2021).
Active and inactive are the calls of the source. The rule behind the calls is not given here.

Tests used:
[1] = target: T1, Cannabinoid receptor 2 (Homo sapiens, UniProt P34972); assay: Displacement of [3H]CP55940 from CB2 (unknown origin) assessed as reduction in maximum binding capacity at 4 nM incubated for 1 hr by TopCount scintillation counting method relative to control
Procedure, shortened: (§1)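 Wash-resistant binding. […] Saturation binding used 25 μg protein, [³H]CP-55,940 at 0.5–23.8 nM and 4 μM unlabeled CP-55,940 for nonspecific binding, 1 h at 30 °C. Samples were filtered and counted by scintillation. Bmax came from one-site fits; % reduction was taken versus untreated control.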

[2] = target: Cannabinoid receptor 2 (Mus musculus, UniProt P47936); assay: Displacement of [3H]CP55940 from mouse CB2 expressed in HEK293 cell membrane assessed as inhibition constant incubated for 1 hr by TopCount scintillation counting method; format: cell membranes
Procedure, shortened: (§2)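 Competition binding against [³H]CP-55,940. CB1 from rat brain membranes; CB2 from membranes of HEK293 cells expressing mouse or human CB2. IC50 obtained by nonlinear regression and converted to Ki. Three independent experiments in triplicate; mean with SEM.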

[3] = target: T1, Cannabinoid receptor 2; assay: Displacement of [3H]CP55940 from human CB2 expressed in HEK293 cell membrane assessed as inhibition constant incubated for 1 hr by TopCount scintillation counting method; format: cell membranes; procedure, shortened: as §2
[4] = target: Cannabinoid receptor 1 (Rattus norvegicus, UniProt P20272); assay: Displacement of [3H]CP55940 from rat brain membrane CB1 receptor assessed as inhibition constant incubated for 1 hr by TopCount scintillation counting method; format: cell membranes; procedure, shortened: as §2
[5] = target: Cannabinoid receptor 1 (Rattus norvegicus) (UniProt P20272); assay: Displacement of [3H]CP55940 from rat brain membrane CB1 assessed as reduction in maximum binding capacity at 4 nM incubated for 1 hr by TopCount scintillation counting method relative to control; format: cell membranes; procedure, shortened: as §1
[6] = target: T2, Cannabinoid receptor 1 (Homo sapiens, UniProt P21554); assay: Agonist activity at 3xHA tagged human CB1 receptor expressed in CHO-K1 cells assessed as reduction in forskolin-stimulated cAMP accumulation incubated for 30 mins by cAMP assay; format: functional, cell-based
[7] = target: T2, Cannabinoid receptor 1; assay: Agonist activity at 3xHA tagged human CB1 receptor expressed in CHO-K1 cells assessed as reduction in forskolin-stimulated cAMP accumulation by measuring maximal efficacy incubated for 30 mins by cAMP assay relative to CP-55940; format: functional, cell-based; settings: filed as agonist
Procedure, shortened: (§3)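 CHO-K1 cells stably expressing 3xHA-tagged CB1 or CB2, plated at 4000 cells/well in Opti-MEM with 1% FBS for 3 h at 37 °C. Cells cotreated with 25 μM RO-20-1724, 20 μM forskolin and agonist for 30 min at 37 °C, then lysed. cAMP read by HTRF (665/620 nm) after 1 h at room temperature in the dark. Data normalized to vehicle and 100 nM CP-55,940; three-parameter nonlinear regression; ≥4 experiments in duplicate.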

[8] = target: T1, Cannabinoid receptor 2; assay: Agonist activity at 3xHA tagged human CB2 receptor expressed in CHO-K1 cells assessed as reduction in forskolin-stimulated cAMP accumulation incubated for 30 mins by cAMP assay; format: functional, cell-based
[9] = target: T1, Cannabinoid receptor 2; assay: Agonist activity at 3xHA tagged human CB2 receptor expressed in CHO-K1 cells assessed as reduction in forskolin-stimulated cAMP accumulation by measuring maximal efficacy incubated for 30 mins by cAMP assay relative to CP-55940; format: functional, cell-based; settings: filed as agonist; procedure, shortened: as §3
[10] = system: Mus musculus; assay: Antinociceptive activity in CD-1 mouse model of thermal-induced nociception assessed as maximum efficacy causing increase in tail withdrawal latency at 0.03 mg/kg, ip measured 60 mins post-injection by tail flick test; format: functional, organism-based
Procedure, shortened: (§4)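 Male CD-1 mice, 25–30 g, n = 6/dose, each used once. Drug was dissolved in 2% DMSO, 4% Tween 80 and 4% propylene glycol, then diluted with saline, and given ip at 10 mL/kg. Tail immersed in a 52 °C water bath; latency recorded at baseline and at 20, 60, 180 and 360 min after injection. Results expressed as % maximum possible effect; ED50 given with 95% CI.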

[11] = target: Cannabinoid receptor 1 (Rattus norvegicus) (UniProt P20272); assay: Displacement of [3H]CP55940 from rat brain membrane CB1 assessed as reduction in maximum binding capacity at 4 nM incubated for 1 hr followed by compound washout and measured after 60 to 180 mins by TopCount scintillation counting method; format: cell membranes; settings: filed as agonist
[12] = system: Mus musculus; assay: Antinociceptive activity in CD-1 mouse model of thermal-induced nociception assessed as increase in tail withdrawal latency administered intraperitonially for 6 hrs by tail flick test; format: functional; settings: CD-1, ip; procedure, shortened: as §4
[13] = system: Mus musculus; assay: Induction of hypothermia in C57BL/6 mouse assessed as reduction in body temperature at 0.1 mg/kg, ip measured after 24 hrs; format: toxicity, organism-based; settings: in vivo
[14] = Toxicity in […] mouse assessed as reduction in gastrointestinal motility by measuring colonic expulsion at 0.1 mg/kg, ip measured after 20 to 220 mins; format: organism-based; settings: in vivo, time 20-220 min
Procedure, shortened: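 Mice, n = 6–7/treatment, given vehicle (DMSO/Tween 80/saline 2:1:17) or 0.1 mg/kg ip. At 20, 120 and 220 min, under light isoflurane, a 2.5 mm glass bead was inserted 2 cm into the rectum. Time to bead expulsion was recorded.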

[15] = system: Mus musculus; assay: Antinociceptive activity in CD-1 mouse model of thermal-induced nociception assessed as maximum efficacy causing increase in tail withdrawal latency administered intraperitonially for 6 hrs by tail flick test; format: functional, organism-based; settings: dose 0.03-1 mg/kg; procedure, shortened: as §4
[16] = system: Mus musculus; assay: Antinociceptive activity in CD-1 mouse model of thermal-induced nociception assessed as maximum efficacy causing increase in tail withdrawal latency at 0.03 to 1 mg/kg, ip measured 20 mins post-injection by tail flick test; format: functional, organism-based; settings: dose 0.03-1 mg/kg; procedure, shortened: as §4
[17] = Toxicity in C57BL/6 mouse assessed as reduction in locomotion at 0.1 to 1 mg/kg, ip measured after 20 mins; format: organism-based; settings: in vivo, dose 0.1-1 mg/kg
Procedure, shortened: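 C57BL/6 mice, n = 6–7/treatment, given ip drug in 2% DMSO/1% Tween 80/saline at 0.1–1.0 mg/kg. Habituated to the apparatus in the morning. Placed in an infrared beam activity monitor 20 min after injection; ambulatory and horizontal counts recorded over 10 min.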

Sequence of Cannabinoid receptor 2 (Mus musculus, UniProt P47936) (P47936 whole entry): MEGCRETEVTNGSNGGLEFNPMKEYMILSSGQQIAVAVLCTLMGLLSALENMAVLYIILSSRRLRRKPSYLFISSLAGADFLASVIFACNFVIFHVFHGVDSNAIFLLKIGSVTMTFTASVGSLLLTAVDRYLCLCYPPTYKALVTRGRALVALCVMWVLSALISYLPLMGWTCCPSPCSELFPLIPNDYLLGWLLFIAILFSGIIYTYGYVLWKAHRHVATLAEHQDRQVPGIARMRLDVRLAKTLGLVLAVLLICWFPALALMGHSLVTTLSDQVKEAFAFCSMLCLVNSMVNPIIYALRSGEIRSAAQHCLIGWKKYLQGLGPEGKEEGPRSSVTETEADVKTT
Sequence of Cannabinoid receptor 1 (Rattus norvegicus, UniProt P20272) (P20272 whole entry): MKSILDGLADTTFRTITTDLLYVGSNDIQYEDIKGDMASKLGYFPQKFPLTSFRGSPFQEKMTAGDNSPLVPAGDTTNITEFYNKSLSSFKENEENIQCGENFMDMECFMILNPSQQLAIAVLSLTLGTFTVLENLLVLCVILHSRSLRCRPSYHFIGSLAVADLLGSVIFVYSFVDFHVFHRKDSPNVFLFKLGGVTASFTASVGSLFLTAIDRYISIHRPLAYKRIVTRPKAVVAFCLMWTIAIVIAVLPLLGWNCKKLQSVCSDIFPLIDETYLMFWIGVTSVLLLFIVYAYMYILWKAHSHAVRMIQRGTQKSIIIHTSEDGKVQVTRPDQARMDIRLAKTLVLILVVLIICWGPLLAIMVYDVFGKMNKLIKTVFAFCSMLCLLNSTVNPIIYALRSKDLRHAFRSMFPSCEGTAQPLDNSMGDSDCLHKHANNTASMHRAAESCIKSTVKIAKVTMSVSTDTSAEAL
Sequence of Cannabinoid receptor 1 (Rattus norvegicus) (P20272 whole entry): as above
T1 sequence (P34972 whole entry): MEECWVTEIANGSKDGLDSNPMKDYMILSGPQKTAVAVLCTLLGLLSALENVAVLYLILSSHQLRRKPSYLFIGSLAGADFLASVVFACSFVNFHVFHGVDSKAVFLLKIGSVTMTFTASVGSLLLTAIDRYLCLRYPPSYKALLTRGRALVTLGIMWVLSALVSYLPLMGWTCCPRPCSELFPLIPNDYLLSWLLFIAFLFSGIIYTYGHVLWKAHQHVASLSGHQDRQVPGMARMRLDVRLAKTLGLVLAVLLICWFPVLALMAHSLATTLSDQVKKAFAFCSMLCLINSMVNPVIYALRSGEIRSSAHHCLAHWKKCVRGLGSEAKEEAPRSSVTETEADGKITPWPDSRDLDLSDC
T2 sequence (P21554 whole entry): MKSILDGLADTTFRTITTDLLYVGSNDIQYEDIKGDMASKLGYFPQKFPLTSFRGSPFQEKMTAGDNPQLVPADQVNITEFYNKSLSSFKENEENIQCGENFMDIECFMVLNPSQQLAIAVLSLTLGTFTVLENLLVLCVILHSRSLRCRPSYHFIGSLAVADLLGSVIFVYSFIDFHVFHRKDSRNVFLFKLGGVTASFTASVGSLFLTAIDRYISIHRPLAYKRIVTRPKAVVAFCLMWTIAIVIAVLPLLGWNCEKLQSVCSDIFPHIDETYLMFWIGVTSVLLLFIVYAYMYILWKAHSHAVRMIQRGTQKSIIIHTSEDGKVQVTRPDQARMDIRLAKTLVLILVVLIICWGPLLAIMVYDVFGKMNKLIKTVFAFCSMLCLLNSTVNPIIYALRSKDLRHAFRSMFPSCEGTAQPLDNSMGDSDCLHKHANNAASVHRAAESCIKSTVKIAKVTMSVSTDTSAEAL

SMILES: CC1(C)Oc2cc(C3(CCCCCCN=[N+]=[N-])CCCC3)cc(O)c2[C@@H]2C[C@H](CO)CC[C@H]21
- Bmax ([1]; filed as agonist): 65%
- Ki [2]: 800 pM
- Ki [3]: 800 pM
- Ki [4]: 400 pM
- Bmax ([5]; filed as agonist): 87%

SMILES: CC1(C)Oc2cc(C3(CCCCCCCC#N)CCCC3)cc(O)c2[C@@H]2C[C@H](CN=C=S)CC[C@H]21
- Activity [1]: inactive
- Ki [2]: 1900 pM
- Ki [3]: 600 pM
- Ki [4]: 400 pM
- Activity [5]: inactive

SMILES: CC(C)(CCCCCCN=[N+]=[N-])c1cc(O)c2c(c1)OC(C)(C)[C@@H]1CC[C@@H](CO)C[C@@H]21
- EC50 [6]: 98 pM
- Bmax ([1]; filed as agonist): 63%
- Emax [7]: 99%
- Ki [2]: 800 pM
- Ki [3]: 1400 pM
- EC50 [8]: 770 pM
- Emax [9]: 72%
- Ki [4]: 410 pM
- Bmax ([5]; filed as agonist): 75%

SMILES: CC(C)(CCCCCCC#N)c1cc(O)c2c(c1)OC(C)(C)[C@@H]1CC[C@@H](CO)C[C@@H]21
- Activity [10]: inactive
- EC50 [6]: 88 pM
- Activity [11]: Active
- ED50 [12]: 0.12 mg/kg
- Bmax ([1]; filed as agonist): 60%
- Activity [13]: Toxic
- Activity [14]: Toxic
- Emax [7]: 103%
- Ki [2]: 800 pM
- Ki [3]: 400 pM
- EC50 [8]: 380 pM
- Emax [9]: 70%
- Activity [15]: Dose-Dependent Effect
- Activity [16]: Active
- Activity [17]: Toxic
- Ki [4]: 400 pM
- Bmax ([5]; filed as agonist): 76%

SMILES: CC1(C)Oc2cc(C3(CCCCCCCC#N)CCCC3)cc(O)c2[C@@H]2C[C@H](CO)CC[C@H]21
- Bmax ([1]; filed as agonist): 40%
- Ki [2]: 900 pM
- Ki [3]: 400 pM
- Ki [4]: 500 pM
- Bmax ([5]; filed as agonist): 60%

SMILES: CC1(C)Oc2cc(C3(CCCCCCN=C=S)CCCC3)cc(O)c2[C@@H]2C[C@H](CO)CC[C@H]21
- EC50 [6]: 520 pM
- Bmax [1]: 34%
- Emax [7]: 104%
- Ki [2]: 900 pM
- Ki [3]: 1300 pM
- EC50 [8]: 2700 pM
- Emax [9]: 57%
- Ki [4]: 1100 pM
- Bmax [5]: 39%

SMILES: CC1(C)Oc2cc(C3(CCCCCCCN=C=S)CCCC3)cc(O)c2[C@@H]2C[C@H](CO)CC[C@H]21
- EC50 [6]: 430 pM
- Bmax [1]: 19%
- Emax [7]: 105%
- Ki [2]: 1100 pM
- Ki [3]: 1000 pM
- EC50 [8]: 390 pM
- Emax [9]: 74%
- Ki [4]: 400 pM
- Bmax ([5]; filed as agonist): 51%

SMILES: CC1(C)Oc2cc(C3(CCCCCCC#N)CCCC3)cc(O)c2[C@@H]2C[C@H](CO)CC[C@H]21
- EC50 [6]: 310 pM
- Bmax ([1]; filed as agonist): 45%
- Emax [7]: 112%
- Ki [2]: 1000 pM
- Ki [3]: 1400 pM
- EC50 [8]: 960 pM
- Emax [9]: 61%
- Ki [4]: 800 pM
- Bmax ([5]; filed as agonist): 68%

SMILES: CC1(C)Oc2cc(C3(CCCCCCCN=C=S)CCCC3)cc(O)c2[C@@H]2C[C@H](CN=C=S)CC[C@H]21
- Bmax [1]: 15%
- Ki [2]: 14600 pM
- Ki [3]: 4200 pM
- Ki [4]: 37600 pM
- Bmax [5]: 37%

SMILES: CC(C)(CCCCCCN=C=S)c1cc(O)c2c(c1)OC(C)(C)[C@@H]1CC[C@@H](CO)C[C@@H]21
- EC50 [6]: 5800 pM
- Bmax ([1]; filed as agonist): 75%
- Emax [7]: 96%
- Ki [2]: 800 pM
- Ki [3]: 3150 pM
- EC50 [8]: 5500 pM
- Emax [9]: 107%
- Ki [4]: 390 pM
- Bmax ([5]; filed as agonist): 65%

SMILES: CCCCCCC(C)(C)c1cc(O)c2c(c1)OC(C)(C)[C@@H]1CC[C@@H](CO)C[C@@H]21
- Activity [1]: inactive
- Ki [3]: 2100 pM
- Ki [4]: 3000 pM
- Activity [5]: inactive

SMILES: CC1(C)Oc2cc(C3(CCCCCCCN=[N+]=[N-])CCCC3)cc(O)c2[C@@H]2C[C@H](CO)CC[C@H]21
- Bmax [1]: 37%
- Ki [2]: 1600 pM
- Ki [3]: 1500 pM
- Ki [4]: 500 pM
- Bmax ([5]; filed as agonist): 48%

SMILES: CC1(C)Oc2cc(C3(CCCCCCCC#N)CCCC3)cc(O)c2[C@@H]2C[C@H](CN=[N+]=[N-])CC[C@H]21
- Activity [1]: inactive
- Ki [2]: 1400 pM
- Ki [3]: 300 pM
- Ki [4]: 300 pM
- Activity [5]: inactive

SMILES: CC1(C)Oc2cc(C3(CCCCCCCN=[N+]=[N-])CCCC3)cc(O)c2[C@@H]2C[C@H](CN=[N+]=[N-])CC[C@H]21
- Bmax [1]: 21%
- Ki [2]: 1200 pM
- Ki [3]: 1500 pM
- Ki [4]: 700 pM
- Bmax [5]: 28%
